Experimental data of several laboratories.
Target: Prostaglandin G/H synthase 1 (PTGS1, Ovis aries, UniProt P05979)
Effect on: enzyme activity
Action: inhibitor
Sequence (P05979 25-600, as in one of the studies): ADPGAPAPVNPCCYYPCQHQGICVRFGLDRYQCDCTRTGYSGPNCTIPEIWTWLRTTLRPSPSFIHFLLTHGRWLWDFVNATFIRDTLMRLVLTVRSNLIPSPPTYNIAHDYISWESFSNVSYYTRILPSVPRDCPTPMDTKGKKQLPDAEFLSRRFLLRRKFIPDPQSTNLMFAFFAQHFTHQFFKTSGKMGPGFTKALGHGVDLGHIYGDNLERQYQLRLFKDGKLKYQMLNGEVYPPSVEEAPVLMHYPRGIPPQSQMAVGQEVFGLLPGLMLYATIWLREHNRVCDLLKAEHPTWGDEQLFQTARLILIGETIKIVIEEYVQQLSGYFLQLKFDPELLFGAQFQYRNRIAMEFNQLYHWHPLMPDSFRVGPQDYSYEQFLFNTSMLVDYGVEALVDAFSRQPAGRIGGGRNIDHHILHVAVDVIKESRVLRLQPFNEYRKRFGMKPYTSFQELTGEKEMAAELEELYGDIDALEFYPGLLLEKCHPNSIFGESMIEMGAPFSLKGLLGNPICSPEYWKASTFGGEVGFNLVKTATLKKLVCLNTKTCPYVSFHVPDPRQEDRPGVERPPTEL

technique	IC50	Structure (SMILES)
fluorescence	29.7 µM	COc1ccc(Nc2c(-c3ccc(S(C)(=O)=O)cc3)nc3cc(C)ccn23)cc1
absorbance	> 100 µM	NS(=O)(=O)c1ccc(-c2ncc(Cl)cc2-c2nc3ccccc3s2)cc1
	62.7 µM	COc1ccc(-c2nn(-c3ccc(S(C)(=O)=O)cc3)cc2/C=N/N=c2\[nH]c(-c3ccc(Br)cc3)cs2)cc1
absorbance	11 µM	Fc1ccc(-c2ccccc2F)cc1OC(F)(F)F
fluorescence	40.2 µM	Cc1cccc2nc(-c3ccc(S(C)(=O)=O)cc3)c(Nc3ccc(F)cc3)n12
	2 µM	CSc1ccc(/C=C2\C=C(CC(=O)NS(=O)(=O)c3ccc(Cl)s3)c3cc(F)ccc32)cc1
	9.42 µM	CS(=O)(=O)c1ccc(-n2cc(/C=N/N=c3\[nH]c(-c4ccc(Br)cc4)cs3)c(-c3ccc(Br)cc3)n2)cc1
absorbance	8.79 µM	COc1ccccc1-c1ccc([N+](=O)[O-])cc1
fluorescence	19.6 µM	Cc1ccc(Nc2c(-c3ccc(S(C)(=O)=O)cc3)nc3cccc(C)n23)cc1
absorbance	> 100 µM	NS(=O)(=O)c1ccc(-c2ncccc2-c2nc3ccccc3s2)cc1
	3.2 µM	Cc1ccc(/C=C2\C=C(CC(=O)O)c3cc(F)ccc32)cc1
fluorescence	16.5 µM	COc1ccc(Nc2c(-c3ccc(S(C)(=O)=O)cc3)nc3ccccn23)cc1
absorbance	10.2 µM	O=[N+]([O-])c1cccc(-c2ccccc2F)c1F
fluorescence	29.4 µM	Cc1cccn2c(Nc3ccc(Cl)cc3)c(-c3ccc(S(C)(=O)=O)cc3)nc12
	19.7 µM	CC(C)Cc1ccc(-c2nn(-c3ccc(S(C)(=O)=O)cc3)cc2/C=N\N=C2/NC(=O)CS2)cc1
fluorescence	23.8 µM	CS(=O)(=O)c1ccc(-c2nc3ccccn3c2Nc2ccc(F)cc2)cc1
absorbance	8.23 µM	COc1ccc(F)c(-c2ccccc2OC)c1
absorbance	12.9 µM	C[C@@H]1O[C@@H](OC[C@H]2O[C@@H](Oc3c(-c4ccc(O)cc4)oc4cc(O)cc(O)c4c3=O)[C@H](O[C@@H]3O[C@H](CO)[C@@H](O)[C@H](O)[C@H]3O)[C@@H](O)[C@@H]2O)[C@H](O)[C@H](O)[C@H]1O
absorbance	> 100 µM	CS(=O)(=O)c1ccc(-c2ncc(Cl)cc2-c2nc3ccccc3s2)cc1
fluorescence	31.5 µM	Cc1cccn2c(Nc3ccc(F)cc3)c(-c3ccc(S(C)(=O)=O)cc3)nc12
	49.6 µM	Cc1ccc(-c2nn(-c3ccc(S(C)(=O)=O)cc3)cc2/C=N\N=c2/[nH]c(-c3ccc([N+](=O)[O-])cc3)cs2)cc1
	3.9 µM	CSc1ccc(/C=C2\C=C(CC(=O)NS(=O)(=O)c3ccc(C(F)(F)F)cc3)c3cc(F)ccc32)cc1
	0.05 µM	CC(C(=O)O)c1cccc(C(=O)c2ccccc2)c1 (stereo not drawn)
	23.2 µM	COc1ccc(-c2nn(-c3ccc(S(C)(=O)=O)cc3)cc2C=N/N=c2\[nH]c(-c3ccc([N+](=O)[O-])cc3)cs2)cc1
